# Compound activity (PubChem)
# In the library only some 2.1% were active in any assay of this set; here they are far more common.
# PKA-R2B activ: activators of human PKA-R2B complex. activation, % at 11.4 µM. AID 504700. PKA-R2B holoenzyme dissociation, Cy5-IP20 fluorescence polarization; R2B truncated from residue 108, S112A mutant; 0% DMSO only, 100% 113 µM cGMP. 340,000 tested, 0.079% active;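 active means activation above a cutoff set at the mean over all compounds plus 3 SD, cut at about 18% in these data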;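 further: higher means more holoenzyme dissociation and a rise in polarization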
# PKA-R1A activ: activates the PKA-R1A holoenzyme complex. P00514+P68181. PKA-R1A dissociation, Cy5-IP20 fluorescence polarization; scaled: DMSO 0%, 113 µM cGMP 100%. activation, % at 11.4 µM. 340,000 tested, 0.083% active. AID 504707;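 active means percent activation above the mean of all tested compounds plus 3 SD, cut at about 19% in these data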;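 further: higher means more PKAc released from R1A so a rise in polarization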
# dFosB act: activators of mouse delta FosB homodimer; purified delta FosB, TAMRA-CDK5 oligo fluorescence polarization; percent of positive-control signal above neutral wells; activation, % at 25 µM; 340,000 tested, 0.99% active;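 active means mean activation above about 17%, with every replicate also reaching it, limit read from the data, passing the limit was not always enough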
# SR-BI uptake up: SR-BI HDL lipid transfer activation; activation, % at 12.5 µM; CHO ldlA[mSR-BI] cells, DiI-HDL uptake fluorescence, 3 h; 100 = double the neutral-control signal; 320,000 tested, 0.096% active;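 active means mean replicate activation of at least 60% and every replicate at or above 60%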;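 further: 0% = median plate neutral-control signal and 100% = twice that signal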
#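 Material: SR-BI-overexpressing, LDLR-lacking CHO cells; schedule: compound exposure 3 h, 37 °C; reagent: DiI-labelled HDL at 10 µg/mL final; technique: bottom-read fluorescence, 550/595 nm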
# SR-BI DiI inh: inhibitors of mouse SR-BI mediated HDL lipid uptake. ldlA[mSR-BI] CHO cells, DiI-HDL uptake fluorescence, 3 h. inhibition, % at 12.5 µM. 320,000 tested, 0.96% active;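 active means mean replicate inhibition of at least 70% and a set share of replicates each scoring 70 or more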;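 further: 0% = median of neutral control wells and 100% = median of positive control wells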
# CDK5 inh: CDK5/p35 (human) kinase inhibition | 330,000 tested, 0.01% active | inhibition, % at 10 µM | Q00535+Q15078 | AID 488839 | Recombinant CDK5/p35, ADP-Glo luminescence, 60 min;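 active means highest replicate inhibition of at least 50% and at least 75% of replicates reaching 50%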;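 further: plate controls were DMSO neutral control for no effect and GW8510 at 10 µM for full effect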
# Target sequence (Q00535 whole entry, looked up): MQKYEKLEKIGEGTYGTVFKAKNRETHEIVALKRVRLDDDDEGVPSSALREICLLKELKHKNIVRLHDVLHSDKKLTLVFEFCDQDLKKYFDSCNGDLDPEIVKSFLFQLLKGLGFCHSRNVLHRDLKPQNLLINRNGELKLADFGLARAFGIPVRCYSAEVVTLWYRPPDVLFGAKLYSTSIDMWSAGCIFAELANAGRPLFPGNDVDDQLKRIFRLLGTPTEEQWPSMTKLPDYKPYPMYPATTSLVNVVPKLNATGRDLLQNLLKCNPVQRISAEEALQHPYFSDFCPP
# Target sequence (Q15078 whole entry, looked up): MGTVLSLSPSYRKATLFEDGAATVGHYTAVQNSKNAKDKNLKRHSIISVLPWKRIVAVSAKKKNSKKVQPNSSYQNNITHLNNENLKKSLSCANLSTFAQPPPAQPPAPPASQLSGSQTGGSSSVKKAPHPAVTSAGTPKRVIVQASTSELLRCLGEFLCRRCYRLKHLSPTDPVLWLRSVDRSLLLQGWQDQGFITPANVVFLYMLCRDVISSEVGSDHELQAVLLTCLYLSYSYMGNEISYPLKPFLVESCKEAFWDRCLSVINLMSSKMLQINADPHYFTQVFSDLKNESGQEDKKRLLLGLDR
# R1A FP artifact: counter-screen for PKA-R1A activators: fluorescence polarization artifacts. shares compounds with PKA-R1A activ. Cy5-IP20 peptide alone, fluorescence polarization artifact counterscreen. activation, % at 11.4 µM. 280 tested, 7% active;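 active means mean activation over triplicate runs exceeds the adjusted cutoff derived for the parent primary screen, cut at about 19% in these data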;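 further: no PKA protein present so any polarization rise reflects compound interference; 0% = tracer peptide mix alone and 100% = mix with added PKA catalytic subunit; higher means stronger polarization artifact and likely false positive in parent screen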
# PKA-R1A confirm: confirmation of PKA-R1A complex activators; Cy5-IP20 fluorescence polarization, PKA-R1A holoenzyme dissociation; 280 tested, 9% active; shares compounds with PKA-R1A activ; activation, % at 11.4 µM;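 active means mean activation over replicate wells exceeds the adjusted hit threshold taken from the earlier primary screen, cut at about 20% in these data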;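 further: 0% = holoenzyme mix with DMSO only and 100% = cGMP-activated control wells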
# Active calls of the source: *; ? = inconclusive; nt = no result given.
SMILES,PKA-R2B activ,PKA-R1A activ,dFosB act,SR-BI uptake up,SR-BI DiI inh,CDK5 inh,R1A FP artifact,PKA-R1A confirm
CCCCN1CC(C)(C)Oc2cccc(F)c2S1(=O)=O,0.6,-2.9,6.0,-12.5,12.5,0.7,nt,nt
CCOc1ccc2nc(NC(=O)/C=C/c3ccc4c(c3)OCO4)sc2c1,-2.5,-11.0,5.2,-70.4,?,-4.5,nt,nt
COc1ccc(C(=O)C[n+]2cccc3cc(C)ccc32)cc1,1.1,18.7*,7.1,18.9,-18.9,1.6,8.8,5.2
COc1ncnc2c1oc1nc(CC(C)C)c3c(c12)CC(C)(C)OC3,10.1,19.8*,-4.9,-34.8,34.8,0.8,0.8,3.3
CCOC(=O)C1CCN(CC(C)(C)NS(=O)(=O)c2ccccc2)CC1,6.7,20.7*,-2.2,nt,nt,0.5,-0.4,-3.5
COc1ccc(Nc2cc(C)nc3ncnn23)cc1Cl,0.4,22.3*,-4.0,-21.2,21.2,2.0,2.4,-3.5
O=C(NCc1ccc2c(c1)OCO2)c1ccc2c(c1)S(=O)(=O)c1ccccc1C2=O,-6.8,21.8*,-2.8,3.3,-3.3,1.7,-1.9,-1.8
CCCCCCCn1c(C)nnc1-c1cnn(C)c1N,-1.7,20.3*,-9.6,3.4,-3.4,-3.0,-0.3,-0.9
O=C(NNC(=S)Nc1cccc(Cl)c1)c1ccccc1,9.6,19.6*,5.4,26.4,-26.4,1.4,5.7,8.7
COCCNC(=O)c1cn(CCOC)c(=O)c2c1c1ccccc1n2C,-2.9,11.7,-6.1,0.1,-0.1,1.9,nt,nt
COc1ccc(OC)c(S(=O)(=O)N2CCCC2C(=O)NC(C)c2ccccc2)c1 (configuration not stated),-3.7,2.5,-5.9,12.0,-12.0,0.6,nt,nt
Cc1cc(NC(=O)CSCC(=O)OCC(=O)Nc2cc(C)c(C)cc2[N+](=O)[O-])no1,-6.1,19.6*,-8.6,5.5,-5.5,0.1,5.8,10.1
O=C(/C=C/c1ccccc1)Nc1cccc(C(=O)NC2CC2)c1,1.4,18.6*,-17.3,-39.5,39.5,0.3,3.3,5.4
COc1cccc(C=NNC(=O)c2ccncc2)c1O,5.4,-0.5,4.1,-30.6,30.6,-0.4,nt,nt
COc1ccccc1-c1cc(C(=O)Nc2cccnc2)no1,-11.3,18.7*,-19.4,21.9,-21.9,-1.7,1.2,-1.3
Cc1[nH]c(=O)[nH]c(=O)c1S(=O)(=O)Nc1ccc(S(N)(=O)=O)cc1,4.1,19.8*,0.1,19.0,-19.0,-0.3,0.2,4.8
CC1C(=O)N(Cc2cn(CC3CCCCC3)nn2)CCS(=O)(=O)N1Cc1ccc(-c2cccc(CO)c2)cc1 (configuration not stated),-2.8,-2.1,nt,nt,nt,nt,nt,nt
CC1(c2nc3ccccc3cc2C#N)OCCO1,-0.4,-3.7,nt,nt,nt,nt,nt,nt
COc1ccc(/C=C2/S/C(=N/S(=O)(=O)Cc3ccccc3)NC2=O)cc1OC,5.5,23.2*,-1.4,nt,nt,0.1,1.8,-0.8
Cc1cccc(NC(=O)c2sc(C)nc2C)c1,3.0,19.0*,-6.1,9.1,-9.0,-0.4,0.1,1.4
NC(=O)C1CCN(C(=O)C(=O)c2cn(CC(=O)N3CCCC3)c3ccccc23)CC1,0.6,20.3*,-12.4,22.0,-22.0,0.3,1.3,-1.7
O=[N+]([O-])C1C(c2ccccc2)C12c1ccccc1-c1ccccc12 (configuration not stated),3.1,-5.0,nt,nt,nt,nt,nt,nt
CN1CCN(C(=O)c2cc([N+](=O)[O-])ccc2Cl)CC1,7.8,-1.8,4.5,1.3,-1.3,0.1,nt,nt
CCN1C(=O)/C(=C/N(C)C)c2ccccc21,5.9,19.1*,-0.3,-14.7,14.7,5.1,1.2,5.0
Cc1ccnc(NC(=O)c2cccc(NC(=O)Cc3ccccc3)c2)c1,7.7,1.9,-8.0,-43.0,43.0,-3.2,nt,nt
O=C(CSc1ccc(-c2ccncc2)nn1)N1CCCCC1,-6.2,18.8*,-9.2,-7.0,7.0,1.3,-0.2,7.9
OCC[C@@H]1C[C@H](O)[C@@H](O)[C@]2(OCc3ccc4ccccc4c32)O1,-1.4,3.1,nt,nt,nt,nt,nt,nt
CCc1cc(Cn2nc(-c3ccccc3C)cc2C(=O)O)on1,-3.4,19.0*,3.1,12.3,-12.3,0.5,-0.5,-2.3
COc1ccc(C(=O)Nc2c3c(nn2-c2ccc(Cl)cc2)CS(=O)(=O)C3)cc1,-7.9,19.9*,-7.5,-29.8,29.8,0.7,0.1,-0.2
